Tests used:
[1] = molecular target: T1, Transient receptor potential cation channel subfamily A member 1 (Rattus norvegicus, UniProt Q6RI86); assay: Antagonist activity at rat recombinant TRPA1 receptor expressed in HEK293 cells assessed as inhibition of 100 uM allyl isothiocyanate-induced stimulation of intracellular calcium level using Fluo4-AM dye based fluorimetric assay; format: functional, cell-based
Method in brief: (§1)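 Fluo-4 AM loaded stable HEK293 cells in Tyrode's buffer, read at 25 °C (ex 488/em 516 nm). Test compound added to the cuvette 5 min before the agonist: capsaicin 0.1 μM (TRPV1), AITC 100 μM (TRPA1), LPC 3 μM (TRPV2). Agonist alone taken as 100%. IC50 for half-maximal inhibition from curve fit. At least triplicate.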

[2] = molecular target: T2, Transient receptor potential cation channel subfamily V member 2 (Rattus norvegicus, UniProt Q9WUD2); assay: Antagonist activity at rat recombinant TRPV2 receptor expressed in HEK293 cells assessed as inhibition of 3 uM lysophosphatidylcholine-induced stimulation of intracellular calcium level using Fluo4-AM dye based fluorimetric assay; format: functional, cell-based; method in brief: as §1
T2 sequence (Q9WUD2 whole entry): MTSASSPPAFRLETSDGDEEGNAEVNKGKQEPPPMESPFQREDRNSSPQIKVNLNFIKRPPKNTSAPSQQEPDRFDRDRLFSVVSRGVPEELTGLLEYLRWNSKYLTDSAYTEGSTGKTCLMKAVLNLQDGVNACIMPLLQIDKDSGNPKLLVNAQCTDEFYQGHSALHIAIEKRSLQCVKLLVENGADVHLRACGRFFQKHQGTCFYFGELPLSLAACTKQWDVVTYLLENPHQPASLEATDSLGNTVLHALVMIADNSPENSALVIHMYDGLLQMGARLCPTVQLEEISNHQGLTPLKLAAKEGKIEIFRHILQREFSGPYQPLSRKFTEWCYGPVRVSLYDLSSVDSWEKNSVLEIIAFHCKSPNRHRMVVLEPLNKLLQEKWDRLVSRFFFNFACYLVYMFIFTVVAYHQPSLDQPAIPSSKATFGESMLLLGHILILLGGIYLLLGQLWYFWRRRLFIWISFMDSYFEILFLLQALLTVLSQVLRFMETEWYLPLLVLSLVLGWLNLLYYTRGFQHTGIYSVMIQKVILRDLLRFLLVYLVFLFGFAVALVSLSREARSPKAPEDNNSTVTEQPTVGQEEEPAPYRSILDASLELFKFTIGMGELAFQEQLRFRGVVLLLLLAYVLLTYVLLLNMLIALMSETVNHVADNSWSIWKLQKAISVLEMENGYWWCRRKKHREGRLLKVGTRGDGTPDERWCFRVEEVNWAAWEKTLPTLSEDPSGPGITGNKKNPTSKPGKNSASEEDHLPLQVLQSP

[3] = molecular target: Transient receptor potential cation channel subfamily M member 8 (Rattus norvegicus, UniProt Q8R455); assay: Antagonist activity at rat recombinant TRPM8 receptor expressed in HEK293 cells assessed as inhibition of 0.25 uM icilin-induced stimulation of intracellular calcium level using Fluo4-AM dye based fluorimetric assay; format: functional, cell-based
Transient receptor potential cation channel subfamily M member 8, sequence (Q8R455 whole entry): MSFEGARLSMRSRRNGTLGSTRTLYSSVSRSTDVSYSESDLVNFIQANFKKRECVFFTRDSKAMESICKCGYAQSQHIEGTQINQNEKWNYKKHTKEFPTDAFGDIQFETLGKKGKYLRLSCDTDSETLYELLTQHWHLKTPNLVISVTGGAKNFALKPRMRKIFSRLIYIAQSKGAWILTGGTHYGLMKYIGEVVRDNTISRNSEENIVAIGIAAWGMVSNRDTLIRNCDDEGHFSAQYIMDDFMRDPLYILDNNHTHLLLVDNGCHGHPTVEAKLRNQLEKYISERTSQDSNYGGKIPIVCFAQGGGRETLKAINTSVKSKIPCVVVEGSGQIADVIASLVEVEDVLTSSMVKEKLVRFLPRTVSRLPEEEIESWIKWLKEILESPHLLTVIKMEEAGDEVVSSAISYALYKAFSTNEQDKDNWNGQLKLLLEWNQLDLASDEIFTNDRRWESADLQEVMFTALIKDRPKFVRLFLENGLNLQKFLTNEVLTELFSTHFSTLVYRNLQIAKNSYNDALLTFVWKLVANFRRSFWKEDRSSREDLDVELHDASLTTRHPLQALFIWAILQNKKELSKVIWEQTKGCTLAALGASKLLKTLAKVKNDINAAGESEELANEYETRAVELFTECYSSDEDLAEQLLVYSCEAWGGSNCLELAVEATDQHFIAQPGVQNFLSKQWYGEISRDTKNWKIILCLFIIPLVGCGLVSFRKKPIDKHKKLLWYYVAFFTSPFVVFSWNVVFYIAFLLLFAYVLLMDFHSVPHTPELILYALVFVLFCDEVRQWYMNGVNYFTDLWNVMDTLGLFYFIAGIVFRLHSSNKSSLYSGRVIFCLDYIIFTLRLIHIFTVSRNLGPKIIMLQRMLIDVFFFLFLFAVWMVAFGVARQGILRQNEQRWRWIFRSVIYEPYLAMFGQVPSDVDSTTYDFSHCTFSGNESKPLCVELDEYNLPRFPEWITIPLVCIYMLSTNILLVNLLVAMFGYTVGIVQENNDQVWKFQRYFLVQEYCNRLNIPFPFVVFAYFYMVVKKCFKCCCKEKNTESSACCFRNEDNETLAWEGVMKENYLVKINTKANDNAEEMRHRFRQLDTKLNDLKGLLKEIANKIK
Method in brief: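 Fluo-4 AM loaded rat TRPM8 HEK293 cells in Tyrode's buffer, read at 22 °C with a Peltier-controlled cuvette. Compound added 5 min before 0.25 μM icilin, whose effect alone was taken as 100%. IC50 for half-maximal inhibition from curve fit. At least triplicate.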

[4] = molecular target: T3, Transient receptor potential cation channel subfamily V member 1 (Homo sapiens, UniProt Q8NER1); assay: Agonist activity at human TRPv1 receptor expressed in HEK293 cells assessed as stimulation of intracellular calcium level using Fluo4-AM dye based fluorimetric assay; format: functional, cell-based
T3 sequence (Q8NER1 whole entry): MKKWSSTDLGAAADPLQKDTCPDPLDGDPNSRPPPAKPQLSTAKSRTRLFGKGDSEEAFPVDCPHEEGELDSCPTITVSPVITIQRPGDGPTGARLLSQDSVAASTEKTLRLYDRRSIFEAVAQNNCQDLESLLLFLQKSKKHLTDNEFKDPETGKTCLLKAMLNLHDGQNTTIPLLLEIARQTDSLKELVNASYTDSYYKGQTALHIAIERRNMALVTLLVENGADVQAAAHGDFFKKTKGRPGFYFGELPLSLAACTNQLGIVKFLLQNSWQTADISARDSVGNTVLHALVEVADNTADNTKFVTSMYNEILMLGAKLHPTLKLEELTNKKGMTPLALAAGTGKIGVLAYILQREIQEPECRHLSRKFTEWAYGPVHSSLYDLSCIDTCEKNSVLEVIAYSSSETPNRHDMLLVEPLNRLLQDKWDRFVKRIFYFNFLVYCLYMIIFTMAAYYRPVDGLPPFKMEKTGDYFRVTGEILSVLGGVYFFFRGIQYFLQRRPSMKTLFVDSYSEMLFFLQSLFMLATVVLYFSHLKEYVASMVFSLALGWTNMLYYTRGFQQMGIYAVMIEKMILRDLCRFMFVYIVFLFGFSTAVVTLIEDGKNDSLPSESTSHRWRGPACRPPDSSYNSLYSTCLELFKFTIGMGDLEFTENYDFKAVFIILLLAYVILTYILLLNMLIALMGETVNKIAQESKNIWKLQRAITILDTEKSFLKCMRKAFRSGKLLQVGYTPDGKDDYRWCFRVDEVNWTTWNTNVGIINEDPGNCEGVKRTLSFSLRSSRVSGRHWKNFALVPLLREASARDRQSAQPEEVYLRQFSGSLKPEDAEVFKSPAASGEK
Method in brief: (§2)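 Stable HEK293 lines (G-418 selected, expression checked by qPCR) loaded 1 h at room temperature with Fluo-4 AM 4 μM. Cells washed and resuspended in Tyrode's buffer pH 7.4. Fluorescence (ex 488/em 516 nm) read in a stirred cuvette at 25 °C before and after test compound at various concentrations. EC50 from sigmoidal variable-slope fit. At least triplicate.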

Cannabinoid receptor 1 = Cannabinoid receptor 1 (Homo sapiens, UniProt P21554); assay: Displacement of [3H]-CP-55,940 from human recombinant CB1 receptor expressed in HEK293 cells membrane incubated for 90 mins; format: cell membranes
Cannabinoid receptor 1, sequence (P21554 whole entry): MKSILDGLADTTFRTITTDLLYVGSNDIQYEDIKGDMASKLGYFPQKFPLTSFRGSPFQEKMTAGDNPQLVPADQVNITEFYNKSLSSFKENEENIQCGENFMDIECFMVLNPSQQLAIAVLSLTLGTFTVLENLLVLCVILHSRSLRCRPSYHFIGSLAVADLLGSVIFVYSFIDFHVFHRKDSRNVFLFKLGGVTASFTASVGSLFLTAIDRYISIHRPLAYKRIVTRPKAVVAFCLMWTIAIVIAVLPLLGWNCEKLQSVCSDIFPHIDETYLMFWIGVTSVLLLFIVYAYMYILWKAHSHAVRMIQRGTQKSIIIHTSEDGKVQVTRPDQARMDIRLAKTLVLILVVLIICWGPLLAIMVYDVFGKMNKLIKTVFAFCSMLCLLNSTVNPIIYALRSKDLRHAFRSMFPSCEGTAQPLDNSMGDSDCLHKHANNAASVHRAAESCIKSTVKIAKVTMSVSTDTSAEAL

[5] = molecular target: T2, Transient receptor potential cation channel subfamily V member 2; assay: Agonist activity at rat recombinant TRPV2 receptor expressed in HEK293 cells assessed as stimulation of intracellular calcium level using Fluo4-AM dye based fluorimetric assay; format: functional, cell-based; method in brief: as §2
[6] = molecular target: Transient receptor potential cation channel subfamily A member 1 (Rattus norvegicus) (UniProt Q6RI86); assay: Agonist activity at rat recombinant TRPA1 receptor expressed in HEK293 cells assessed as stimulation of intracellular calcium level using Fluo4-AM dye based fluorimetric assay relative to allyl isothiocyanate; format: functional, cell-based
Transient receptor potential cation channel subfamily A member 1 (Rattus norvegicus), sequence (Q6RI86 whole entry): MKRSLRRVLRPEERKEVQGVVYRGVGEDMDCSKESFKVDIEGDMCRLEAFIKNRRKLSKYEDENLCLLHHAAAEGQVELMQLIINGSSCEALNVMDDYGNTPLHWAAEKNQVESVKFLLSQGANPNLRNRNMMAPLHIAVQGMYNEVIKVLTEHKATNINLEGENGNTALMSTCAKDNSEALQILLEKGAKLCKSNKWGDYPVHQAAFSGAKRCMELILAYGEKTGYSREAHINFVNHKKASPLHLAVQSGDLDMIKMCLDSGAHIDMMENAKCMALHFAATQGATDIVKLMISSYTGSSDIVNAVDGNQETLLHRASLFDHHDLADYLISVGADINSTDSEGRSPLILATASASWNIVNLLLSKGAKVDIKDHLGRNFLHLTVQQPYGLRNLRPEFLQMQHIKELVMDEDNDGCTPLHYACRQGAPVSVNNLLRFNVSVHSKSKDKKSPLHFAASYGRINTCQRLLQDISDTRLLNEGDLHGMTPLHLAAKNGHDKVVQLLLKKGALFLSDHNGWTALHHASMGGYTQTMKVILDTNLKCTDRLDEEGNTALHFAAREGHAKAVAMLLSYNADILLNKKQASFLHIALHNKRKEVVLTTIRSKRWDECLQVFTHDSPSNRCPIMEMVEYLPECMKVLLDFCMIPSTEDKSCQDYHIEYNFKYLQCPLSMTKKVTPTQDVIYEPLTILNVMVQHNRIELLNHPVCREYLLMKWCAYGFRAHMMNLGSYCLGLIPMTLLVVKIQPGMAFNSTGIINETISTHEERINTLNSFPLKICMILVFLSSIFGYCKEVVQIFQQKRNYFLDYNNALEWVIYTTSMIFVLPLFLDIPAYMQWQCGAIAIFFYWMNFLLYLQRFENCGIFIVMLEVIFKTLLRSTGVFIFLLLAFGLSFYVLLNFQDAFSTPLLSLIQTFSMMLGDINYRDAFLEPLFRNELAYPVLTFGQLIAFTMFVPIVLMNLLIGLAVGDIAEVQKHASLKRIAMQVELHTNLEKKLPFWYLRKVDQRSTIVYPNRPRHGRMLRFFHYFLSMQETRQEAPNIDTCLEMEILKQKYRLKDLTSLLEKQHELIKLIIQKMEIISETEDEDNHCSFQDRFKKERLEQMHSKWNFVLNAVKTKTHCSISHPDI

[7] = molecular target: T1, Transient receptor potential cation channel subfamily A member 1; assay: Agonist activity at rat recombinant TRPA1 receptor expressed in HEK293 cells assessed as stimulation of intracellular calcium level using Fluo4-AM dye based fluorimetric assay; format: functional, cell-based; method in brief: as §2
[8] = molecular target: T3, Transient receptor potential cation channel subfamily V member 1; assay: Agonist activity at human TRPv1 receptor expressed in HEK293 cells assessed as stimulation of intracellular calcium level using Fluo4-AM dye based fluorimetric assay relative to 4 uM ionomycin; format: functional, cell-based
Cannabinoid receptor 2 = Cannabinoid receptor 2 (Homo sapiens, UniProt P34972); assay: Displacement of [3H]-CP-55,940 from human recombinant CB2 receptor expressed in HEK293 cells membrane incubated for 90 mins; format: cell membranes
Cannabinoid receptor 2, sequence (P34972 whole entry): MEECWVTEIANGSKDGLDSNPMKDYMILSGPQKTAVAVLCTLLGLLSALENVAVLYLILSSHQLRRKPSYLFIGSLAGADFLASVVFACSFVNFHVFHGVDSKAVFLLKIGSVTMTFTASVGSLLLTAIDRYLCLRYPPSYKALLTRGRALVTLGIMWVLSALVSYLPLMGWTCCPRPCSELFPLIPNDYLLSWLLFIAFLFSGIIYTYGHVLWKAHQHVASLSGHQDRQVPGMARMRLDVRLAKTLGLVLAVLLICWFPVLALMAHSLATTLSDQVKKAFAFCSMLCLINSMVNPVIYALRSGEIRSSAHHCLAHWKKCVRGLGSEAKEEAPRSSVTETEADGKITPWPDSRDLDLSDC

[9] = molecular target: T4, Transient receptor potential cation channel subfamily V member 2 (Rattus norvegicus) (UniProt Q9WUD2); assay: Agonist activity at rat recombinant TRPV2 receptor expressed in HEK293 cells assessed as stimulation of intracellular calcium level using Fluo4-AM dye based fluorimetric assay relative to 4 uM ionomycin; format: functional, cell-based
T4 sequence (whole entry): T2 sequence (Q9WUD2 whole entry)

[10] = molecular target: T3, Transient receptor potential cation channel subfamily V member 1; assay: Antagonist activity at human TRPv1 receptor expressed in HEK293 cells assessed as inhibition of 0.1 um capsaicin-induced stimulation of intracellular calcium level using Fluo4-AM dye based fluorimetric assay; format: functional, cell-based; method in brief: as §1

T1 sequence (Q6RI86 whole entry): as the sequence (Q6RI86 whole entry) above

| Compound | IC50 [1] [nM] | IC50 [2] [nM] | IC50 [3] [nM] | EC50 [4] [nM] | IC50 (Cannabinoid receptor 1) [nM] | Ki (Cannabinoid receptor 1) [nM] | EC50 [5] [nM] | Emax [6] [%] | EC50 [7] [nM] | Emax [8] [%] | IC50 (Cannabinoid receptor 2) [nM] | Ki (Cannabinoid receptor 2) [nM] | Emax [9] [%] | IC50 [10] [nM] |
| --- | --- | --- | --- | --- | --- | --- | --- | --- | --- | --- | --- | --- | --- | --- |
| CCCCCc1cc(O)c(C/C=C(\C)CCC=C(C)C)c(O)c1 [CANNABIGEROL] | 13000 | 1500 | 160 | 1300 | 3310 | 760 | 1700 | 99.9 | 700 | 33.8 | 3460 | 880 | 73.6 | 2600 |
| CCCCCc1cc(O)c(C/C=C(\C)CC/C=C(\C)CCC=C(C)C)c(O)c1 [SESQUICANNABIGEROL] | 1200 | 2300 | 950 | 4400 | 3270 | 750 | 2700 | 164 | 1700 | 38.8 | 710 | 180 | 56 | 5700 |

— ChEMBL document CHEMBL1821606, “Bioactive prenylogous cannabinoid from fiber hemp (Cannabis sativa)” (J Nat Prod, 2011)
